The values that follow come from ChEMBL document CHEMBL4364350, “Use of a fluorescence assay to determine relative affinities of semisynthetic aminoglycosides to small RNAs representing bacterial and mitochondrial A sites” (Bioorg Med Chem, 2019).

Values after ≈ are worked out from the molar mass of the structure shown.

A short description of series [1]: Binding affinity to 5'-fluorescein-tagged Escherichia coli ribosomal A site wt-bac duplex RNA incubated for 2 mins by fluorescence spectrophotometric analysis. Put shortly: (§1)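 The 5'-fluorescein-labelled strand was set to 1 μM in binding buffer (10 mM HEPES pH 7.4, 150 mM NaCl, 3 mM Na2EDTA). The complementary strand was annealed at 95 °C for 1 min, then cooled slowly overnight. Aminoglycoside was added in 12–15 aliquots of 2 μL, each followed by 2 min incubation. Excitation 490 nm; 520 nm emission was volume-corrected. Fraction bound was fitted to a quadratic equation for apparent Kd, from three independent trials.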

Series [2] can be described thus: Binding affinity to 5'-fluorescein-tagged human mitochondrial ribosomal A site wt-duplex RNA incubated for 2 mins by fluorescence spectrophotometric analysis. Put shortly: as §1
The nature of series [3]: Binding affinity to 5'-fluorescein-tagged human mitochondrial ribosome A site mutant duplex RNA incubated for 2 mins by fluorescence spectrophotometry analysis. Put shortly:
as §1

The next series concerns the target Bacterial 70S ribosome. The series can be described thus: Anti-ribosomal activity against bacterial 70S hybrid ribosomes assessed as inhibition of cell-free translation incubated for 35 mins by dual luciferase reporter assay. It is filed as subcellular, Bacteria. In general terms: Reporter assays use an easily measured gene product as a stand-in for the process of interest.

The test system of series [4] is Escherichia coli. The series can be described thus: Antibacterial activity against Escherichia coli AG001 incubated for overnight by broth microdilution assay. The class given is functional. On the technique in general: Dilution methods test growth across graded concentrations, often in twofold steps.
The nature of series [5]: Anti-ribosomal activity against human-bacterial hybrid ribosome containing human mitochondrial ribosome A site harboring A1555G mutant 12s rRNA assessed as inhibition of cell-free translation by dual luciferase reporter assay.
Series [6] can be described thus: Anti-ribosomal activity against human-bacterial hybrid ribosome containing human mitochondrial ribosome A site harboring wild type 12s rRNA assessed as inhibition of cell-free translation by dual luciferase reporter assay.
A short description of series [7]: Selectivity ratio of IC50 for anti-ribosomal activity against human-bacterial hybrid ribosome containing human mitochondrial ribosome A site harboring wild type 12s rRNA to IC50 for anti-ribosomal activity against bacterial 70S hybrid ribosomes.
Series [8] has as its system human mitochondrial ribosomal A site (wild type) RNA. The series can be described thus: Selectivity ratio of Kd for 5'-fluorescein-tagged human mitochondrial ribosomal A site wt-duplex RNA to Kd for 5'-fluorescein-tagged Escherichia coli ribosomal A site wt-bac duplex RNA. It is filed as toxicity.
Series [9] in a line: Selectivity ratio of IC50 for anti-ribosomal activity against human-bacterial hybrid ribosome containing human mitochondrial ribosome A site harboring A1555G mutant 12s rRNA to IC50 for anti-ribosomal activity against bacterial 70S hybrid ribosomes.
Series [10] relates to human mitochondrial ribosome A site (mutant) RNA. The series can be described thus: Selectivity ratio of Kd for 5'-fluorescein-tagged human mitochondrial ribosome A site mutant duplex RNA to Kd for 5'-fluorescein-tagged Escherichia coli ribosomal A site wt-bac duplex RNA. The class given is toxicity.
Series [11] relates to Escherichia coli. Description: Potency index, ratio of paromomycin Kd to compound Kd for 5'-fluorescein-tagged Escherichia coli ribosomal A site wt-bac duplex RNA incubated for 2 mins by fluorescence spectrophotometric analysis.
The test system of series [12] is Escherichia coli. The series can be described thus: Binding affinity to 5'-fluorescein-tagged Escherichia coli ribosomal A site wt-bac duplex RNA assessed as conformational change in RNA by measuring decrease in fluorescence intensity incubated for 2 mins by fluorescence spectrophotometric analysis. Put shortly: as §1
The nature of series [13]: Binding affinity to 5'-fluorescein-tagged bacterial ribosomal A site 27-nucleotide hairpin RNA construct by fluorescence analysis. Set-up: species or system Bacteria.

With `CCC[C@H]1[C@H](O)[C@@H](N)[C@@H](O[C@H]2[C@H](O[C@@H]3O[C@H](CO)[C@@H](O[C@H]4O[C@@H](CN)[C@@H](O)[C@H](O)[C@H]4N)[C@H]3O)[C@@H](O)[C@H](N)C[C@@H]2N)O[C@@H]1CO`, the values for the Kd in series [1], in [2] and in series [3] were 0.002 µM, 26.9 µM and 5.8 µM, respectively. For the same compound, the IC50 on Bacterial 70S ribosome is 0.0467 µM; in series [5] it was 51 mg/L (≈ 79.5 µM); in series [6], 167 mg/L (≈ 260 µM). Also, in the series with Escherichia coli [4], the MIC is 2 mg/L (≈ 3.12 µM). Besides, the figures for the Ratio IC50 in series [7] and in series [9] were 5570 and 1730, respectively. Besides, the selectivity ratio in series [8] is 13400; in [10], 2900. In addition, in the series with Escherichia coli [11], the Ratio turned out to be 2.5.

Take `NC[C@@H]1O[C@H](O[C@H]2[C@@H](O)[C@H](O[C@@H]3[C@@H](O)[C@H](N)C[C@H](N)[C@H]3O[C@H]3O[C@H](CO)[C@@H](O)[C@H](O)[C@H]3N)O[C@@H]2CO)[C@H](N)[C@@H](O)[C@@H]1O` [PAROMOMYCIN]: the Kd was determined as 0.005 µM in [1], 6.5 µM in series [2] and 2.8 µM in series [3]. Also, inhibition of growth in the series with Escherichia coli [4] (MIC) required 4 mg/L (≈ 6.5 µM). Besides, the 50% inhibitory concentration (IC50) is 6 mg/L (≈ 9.75 µM) in series [5] and 51 mg/L (≈ 82.8 µM) in [6]. The Ratio IC50 in [7] was 1700; in [9], 200. Also, the selectivity ratio in series [8] turned out to be 1300; in series [10] it was 560.

`CCO[C@H]1[C@H](O)[C@@H](N)[C@@H](O[C@H]2[C@H](O[C@@H]3O[C@H](CO)[C@@H](O[C@H]4O[C@@H](CN)[C@@H](O)[C@H](O)[C@H]4N)[C@H]3O)[C@@H](O)[C@H](N)C[C@@H]2N)O[C@@H]1CO`: the Kd amounted to 0.03 µM in series [1], 12.8 µM in series [2] and 8.6 µM in series [3]. The IC50 at Bacterial 70S ribosome was 0.124 µM; in [5], 120 mg/L (≈ 186 µM); in [6] it was 97 mg/L (≈ 151 µM). In addition, inhibition of growth with Escherichia coli [4] (MIC) required 16 mg/L (≈ 24.9 µM). Further, the Ratio IC50 was determined as 1210 in series [7] and 1500 in series [9]. The selectivity ratio in series [8] came out at 427; in series [10], 287.

With `NC[C@@H]1O[C@H](O[C@H]2[C@@H](O)[C@H](O[C@@H]3[C@@H](O)[C@H](N)C[C@H](N)[C@H]3O[C@H]3O[C@H](CN)[C@@H](O)[C@H](O)[C@H]3N)O[C@@H]2CO)[C@H](N)[C@@H](O)[C@@H]1O` [FRAMYCETIN], the Kd worked out at 0.001 µM in series [1], 1.1 µM in series [2], 0.1 µM in [3] and 0.005 µM in [13]. Further, the Ratio IC50 in series [7] was found to be 200; in [9], 20. For the same compound, the selectivity ratio in [8] was 1100; in series [10], 100. Besides, in the series with Escherichia coli [12], the inhibition amounted to 20%.

By Kd is commonly meant the free concentration of one partner at which half of the binding sites on the other are occupied at equilibrium, for simple one-to-one binding. As a reminder, the IC50 is the concentration needed to halve the response being measured. The term MIC denotes the smallest concentration in the dilution series that meets the test's criterion for growth inhibition. A higher MIC goes with a less susceptible organism. By inhibition is commonly meant the drop in the measured response relative to a control, in per cent.
